Active and inactive are the calls of the source.
Key:
[1] = target: Serine/threonine-protein kinase PRP4 homolog (Homo sapiens) (UniProt Q13523); test: Inhibition of human PRP4 (663 to end residues) using casein as substrate measured after 40 mins in presence of [gamma33P]ATP by scintillation counting method
How it was run: (§1)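 Kinase panel of 422 kinases screened by Eurofins KinaseProfiler at a single test-compound concentration of 10 µM.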

[2] = target: 5'-AMP-activated protein kinase catalytic subunit alpha-1 (Homo sapiens) (UniProt Q13131); test: Inhibition of recombinant full-length human AMPKalpha1 at 10 uM using AMARAASAAALARRR as substrate measured after 40 mins in presence of [gamma33P]ATP by scintillation counting method
[3] = target: Cyclin-dependent kinase-like 2 (Homo sapiens) (UniProt Q92772); test: Inhibition of human CDKL2 at 10 uM by radiometric method; how it was run: as §1
[4] = system: RAF proto-oncogene serine/threonine-protein kinase (Homo sapiens), P04049 [Y340D,Y341D]; test: Inhibition of recombinant human c-RAF Y340D/Y341D mutant (360 to end residues) at 10 uM using inactive MEK1 as substrate measured after 40 mins in presence of [gamma33P]ATP by scintillation counting method
Homo sapiens = species on record: Homo sapiens; test: Inhibition of recombinant human DDR1 V833L mutant (492 to end residues) at 10 uM using KKKSPGEYVNIEFG as substrate measured after 40 mins in presence of [gamma33P]ATP by scintillation counting method
[5] = target: Serine/threonine-protein kinase 17B (Homo sapiens) (UniProt O94768); test: Inhibition of recombinant full-length human DRAK2 at 10 uM using KKRPQRRYSNVF as substrate measured after 120 mins in presence of [gamma33P]ATP by scintillation counting method
[6] = target: Ephrin type-A receptor 3 (Homo sapiens) (UniProt P29320); test: Inhibition of recombinant human EphA3 (578 to end residues) at 10 uM using poly(Glu, Tyr) 4:1 as substrate measured after 40 mins in presence of [gamma33P]ATP by scintillation counting method
[7] = target: Ephrin type-A receptor 4 (Homo sapiens) (UniProt P54764); test: Inhibition of recombinant human EphA4 (601 to 892 residues) at 10 uM using poly(Glu, Tyr) 4:1 as substrate measured after 40 mins in presence of [gamma33P]ATP by scintillation counting method
[8] = target: Beta-adrenergic receptor kinase 1 (Homo sapiens) (UniProt P25098); test: Inhibition of recombinant full-length human GRK2 at 10 uM using casein as substrate measured after 40 mins in presence of [gamma33P]ATP by scintillation counting method
[9] = target: G protein-coupled receptor kinase 6 (Homo sapiens) (UniProt P43250); test: Inhibition of recombinant full-length human GRK6 at 10 uM using casein as substrate measured after 40 mins in presence of [gamma33P]ATP by scintillation counting method
[10] = target: LIM domain kinase 1 (Homo sapiens) (UniProt P53667); test: Inhibition of recombinant human LIMK1 (285 to 638 residues) at 10 uM using cofilin as substrate measured after 40 mins in presence of [gamma33P]ATP by scintillation counting method
[11] = system: Hepatocyte growth factor receptor (Homo sapiens), P08581 [Y1230C]; test: Inhibition of recombinant human MET A1209G/V1290L/Y1248C mutant (974 to end residues) at 10 uM using KKKGQEEEYVFIE as substrate measured after 40 mins in presence of [gamma33P]ATP by scintillation counting method
[12] = target: Serine/threonine-protein kinase Nek3 (Homo sapiens) (UniProt P51956); test: Inhibition of recombinant full-length human NEK3 at 10 uM using myelin basic protein as substrate measured after 40 mins in presence of [gamma33P]ATP by scintillation counting method
[13] = target: Phosphorylase b kinase gamma catalytic chain, skeletal muscle/heart isoform (Homo sapiens) (UniProt Q16816); test: Inhibition of recombinant full-length human PhKgamma1 at 10 uM using KKLNRTLSFAEPG as substrate measured after 120 mins in presence of [gamma33P]ATP by scintillation counting method
[14] = target: Protein kinase C alpha type (Homo sapiens) (UniProt P17252); test: Inhibition of recombinant full-length human PKCalpha at 10 uM using histone H1 as substrate measured after 40 mins in presence of [gamma33P]ATP by scintillation counting method
[15] = target: Protein kinase C beta type (Homo sapiens) (UniProt P05771); test: Inhibition of recombinant human PKCbeta2 (2 to end residues) at 10 uM using histone H1 as substrate measured after 40 mins in presence of [gamma33P]ATP by scintillation counting method
[16] = target: Protein kinase C iota type (Homo sapiens) (UniProt P41743); test: Inhibition of recombinant full-length human PKCiota at 10 uM using ERMRPRKRQGSVRRRV as substrate measured after 40 mins in presence of [gamma33P]ATP by scintillation counting method
[17] = target: cGMP-dependent protein kinase 1 (Homo sapiens) (UniProt Q13976); test: Inhibition of recombinant full-length human PKG1beta at 10 uM using RRRLSFAEPG as substrate measured after 40 mins in presence of [gamma33P]ATP by scintillation counting method
[18] = target: Interferon-induced, double-stranded RNA-activated protein kinase (Homo sapiens) (UniProt P19525); test: Inhibition of recombinant human PKR (252 to end residues) at 10 uM using RSRSRSRSRSRSRSR as substrate measured after 40 mins in presence of [gamma33P]ATP by scintillation counting method
[19] = target: NT-3 growth factor receptor (Homo sapiens) (UniProt Q16288); test: Inhibition of human TrkC (510 to end residues) using GEEPLYWSFPAKKK as substrate measured after 40 mins in presence of [gamma33P]ATP by scintillation counting method
[20] = target: Tyrosine-protein kinase TXK (Homo sapiens) (UniProt P42681); test: Inhibition of human Txk (256 to end residues) using GEEPLYWSFPAKKK as substrate measured after 40 mins in presence of [gamma33P]ATP by scintillation counting method
[21] = target: Serine/threonine-protein kinase VRK2 (Homo sapiens) (UniProt Q86Y07); test: Inhibition of human VRK2 (1 to 336 residues) using casein as substrate measured after 40 mins in presence of [gamma33P]ATP by scintillation counting method
[22] = target: Death-associated protein kinase 3 (Homo sapiens) (UniProt O43293); test: Inhibition of human ZIPK (1 to 290 residues) using KKLNRTLSFAEPG as substrate measured after 40 mins in presence of [gamma33P]ATP by scintillation counting method
[23] = target: PI3K p110 beta/p85 alpha (Homo sapiens) (UniProt P27986+P42338); test: Inhibition of recombinant full-length human PI3K p110beta/p85alpha at 10 uM using phosphatidylinositol-4, 5-bisphosphate as substrate measured after 40 mins by fluorescence assay; type: protein-complex assay

Measured: inhibition

Chain of PI3K p110 beta/p85 alpha (Homo sapiens) (P27986 2-724 limits assumed): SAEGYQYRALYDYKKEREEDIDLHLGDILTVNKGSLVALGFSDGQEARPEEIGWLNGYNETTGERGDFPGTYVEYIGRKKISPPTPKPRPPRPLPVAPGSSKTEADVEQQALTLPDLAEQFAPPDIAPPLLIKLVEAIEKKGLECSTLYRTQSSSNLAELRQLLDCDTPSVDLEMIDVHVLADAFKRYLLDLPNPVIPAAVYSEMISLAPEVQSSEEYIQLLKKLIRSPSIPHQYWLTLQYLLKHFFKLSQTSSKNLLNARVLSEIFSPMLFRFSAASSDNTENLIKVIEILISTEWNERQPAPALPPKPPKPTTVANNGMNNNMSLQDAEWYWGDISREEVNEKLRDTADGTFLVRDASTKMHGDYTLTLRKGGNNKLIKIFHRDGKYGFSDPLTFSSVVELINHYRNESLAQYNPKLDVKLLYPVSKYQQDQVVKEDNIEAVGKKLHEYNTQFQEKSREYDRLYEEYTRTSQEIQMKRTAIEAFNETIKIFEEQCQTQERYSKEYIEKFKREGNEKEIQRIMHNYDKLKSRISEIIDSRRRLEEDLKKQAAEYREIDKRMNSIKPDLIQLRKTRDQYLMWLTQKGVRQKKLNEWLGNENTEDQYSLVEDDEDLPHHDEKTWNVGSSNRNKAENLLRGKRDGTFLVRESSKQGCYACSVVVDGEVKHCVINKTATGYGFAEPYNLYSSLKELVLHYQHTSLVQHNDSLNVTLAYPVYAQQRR
Chain of PI3K p110 beta/p85 alpha (Homo sapiens) (P42338 whole entry partner): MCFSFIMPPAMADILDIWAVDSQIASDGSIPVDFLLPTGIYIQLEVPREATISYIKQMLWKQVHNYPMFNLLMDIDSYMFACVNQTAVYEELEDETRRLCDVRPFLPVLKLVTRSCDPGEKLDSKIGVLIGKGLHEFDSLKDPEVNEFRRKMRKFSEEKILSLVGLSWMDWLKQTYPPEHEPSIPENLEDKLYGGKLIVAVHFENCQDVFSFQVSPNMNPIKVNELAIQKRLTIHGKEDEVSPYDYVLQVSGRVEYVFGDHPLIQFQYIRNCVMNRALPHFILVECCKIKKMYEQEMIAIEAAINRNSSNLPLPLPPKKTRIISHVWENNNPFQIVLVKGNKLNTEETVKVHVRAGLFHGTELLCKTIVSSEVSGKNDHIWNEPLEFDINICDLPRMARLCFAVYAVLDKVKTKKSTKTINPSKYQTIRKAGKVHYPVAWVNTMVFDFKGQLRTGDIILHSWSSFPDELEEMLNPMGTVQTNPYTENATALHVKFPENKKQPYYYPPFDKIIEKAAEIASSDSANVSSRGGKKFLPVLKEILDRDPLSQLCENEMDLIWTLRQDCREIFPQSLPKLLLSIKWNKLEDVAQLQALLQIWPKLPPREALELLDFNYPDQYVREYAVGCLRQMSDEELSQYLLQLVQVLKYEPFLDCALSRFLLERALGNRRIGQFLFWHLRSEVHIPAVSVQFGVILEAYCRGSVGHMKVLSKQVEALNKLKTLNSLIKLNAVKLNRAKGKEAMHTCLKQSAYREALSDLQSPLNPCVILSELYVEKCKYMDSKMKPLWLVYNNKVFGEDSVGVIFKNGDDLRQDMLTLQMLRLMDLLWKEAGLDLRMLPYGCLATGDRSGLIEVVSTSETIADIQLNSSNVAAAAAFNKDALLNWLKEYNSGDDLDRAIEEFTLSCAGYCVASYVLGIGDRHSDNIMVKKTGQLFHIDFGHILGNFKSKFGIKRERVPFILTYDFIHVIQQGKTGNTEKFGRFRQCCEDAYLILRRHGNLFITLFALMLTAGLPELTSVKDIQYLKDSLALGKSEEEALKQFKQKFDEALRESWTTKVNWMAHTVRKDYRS
Chain of Serine/threonine-protein kinase 17B (Homo sapiens) (O94768 whole entry): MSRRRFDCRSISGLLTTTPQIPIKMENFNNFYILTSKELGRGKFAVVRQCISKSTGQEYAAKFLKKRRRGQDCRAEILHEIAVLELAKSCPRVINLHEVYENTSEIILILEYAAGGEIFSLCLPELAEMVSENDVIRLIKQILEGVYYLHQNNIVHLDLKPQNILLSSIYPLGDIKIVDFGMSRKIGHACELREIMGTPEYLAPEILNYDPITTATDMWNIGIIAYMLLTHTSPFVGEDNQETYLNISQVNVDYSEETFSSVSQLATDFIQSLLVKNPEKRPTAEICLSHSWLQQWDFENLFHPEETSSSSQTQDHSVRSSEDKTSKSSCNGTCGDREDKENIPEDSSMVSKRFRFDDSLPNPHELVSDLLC
Chain of cGMP-dependent protein kinase 1 (Homo sapiens) (Q13976 whole entry): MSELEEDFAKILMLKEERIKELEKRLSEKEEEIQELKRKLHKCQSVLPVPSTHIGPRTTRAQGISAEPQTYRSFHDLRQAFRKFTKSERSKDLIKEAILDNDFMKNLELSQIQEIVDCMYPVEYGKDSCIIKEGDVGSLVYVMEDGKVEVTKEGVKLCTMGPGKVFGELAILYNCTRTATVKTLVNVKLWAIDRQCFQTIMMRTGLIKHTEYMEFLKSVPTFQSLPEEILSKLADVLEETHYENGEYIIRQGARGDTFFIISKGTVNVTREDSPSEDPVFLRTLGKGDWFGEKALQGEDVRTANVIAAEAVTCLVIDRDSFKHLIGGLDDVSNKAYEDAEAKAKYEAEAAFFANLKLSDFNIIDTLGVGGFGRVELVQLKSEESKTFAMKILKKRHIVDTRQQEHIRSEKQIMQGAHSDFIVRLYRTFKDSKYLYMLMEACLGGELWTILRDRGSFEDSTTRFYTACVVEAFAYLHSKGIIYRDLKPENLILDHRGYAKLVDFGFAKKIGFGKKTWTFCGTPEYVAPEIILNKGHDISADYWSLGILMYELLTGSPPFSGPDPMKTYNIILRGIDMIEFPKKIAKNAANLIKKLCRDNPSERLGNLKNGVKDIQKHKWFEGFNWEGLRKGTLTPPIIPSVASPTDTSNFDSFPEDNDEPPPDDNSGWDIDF
Chain of Beta-adrenergic receptor kinase 1 (Homo sapiens) (P25098 whole entry): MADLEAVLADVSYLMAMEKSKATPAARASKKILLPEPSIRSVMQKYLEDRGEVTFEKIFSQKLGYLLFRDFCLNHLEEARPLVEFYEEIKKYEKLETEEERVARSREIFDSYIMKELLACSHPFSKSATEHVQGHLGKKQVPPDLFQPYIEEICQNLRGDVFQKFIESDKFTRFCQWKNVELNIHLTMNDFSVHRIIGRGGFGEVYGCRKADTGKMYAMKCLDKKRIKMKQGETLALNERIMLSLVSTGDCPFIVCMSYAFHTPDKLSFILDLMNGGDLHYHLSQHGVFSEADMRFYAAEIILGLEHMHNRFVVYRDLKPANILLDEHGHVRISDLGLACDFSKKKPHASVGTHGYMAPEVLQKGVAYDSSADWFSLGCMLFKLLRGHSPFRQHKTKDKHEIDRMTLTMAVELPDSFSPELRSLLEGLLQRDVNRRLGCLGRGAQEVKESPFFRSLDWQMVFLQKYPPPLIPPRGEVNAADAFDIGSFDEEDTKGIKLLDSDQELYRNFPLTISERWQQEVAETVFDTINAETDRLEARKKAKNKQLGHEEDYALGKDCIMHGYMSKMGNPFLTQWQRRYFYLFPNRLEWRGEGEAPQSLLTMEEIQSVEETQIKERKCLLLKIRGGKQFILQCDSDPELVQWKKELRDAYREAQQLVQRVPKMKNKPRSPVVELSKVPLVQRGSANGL
Chain of Ephrin type-A receptor 4 (Homo sapiens) (P54764 whole entry, the tested form may be a part): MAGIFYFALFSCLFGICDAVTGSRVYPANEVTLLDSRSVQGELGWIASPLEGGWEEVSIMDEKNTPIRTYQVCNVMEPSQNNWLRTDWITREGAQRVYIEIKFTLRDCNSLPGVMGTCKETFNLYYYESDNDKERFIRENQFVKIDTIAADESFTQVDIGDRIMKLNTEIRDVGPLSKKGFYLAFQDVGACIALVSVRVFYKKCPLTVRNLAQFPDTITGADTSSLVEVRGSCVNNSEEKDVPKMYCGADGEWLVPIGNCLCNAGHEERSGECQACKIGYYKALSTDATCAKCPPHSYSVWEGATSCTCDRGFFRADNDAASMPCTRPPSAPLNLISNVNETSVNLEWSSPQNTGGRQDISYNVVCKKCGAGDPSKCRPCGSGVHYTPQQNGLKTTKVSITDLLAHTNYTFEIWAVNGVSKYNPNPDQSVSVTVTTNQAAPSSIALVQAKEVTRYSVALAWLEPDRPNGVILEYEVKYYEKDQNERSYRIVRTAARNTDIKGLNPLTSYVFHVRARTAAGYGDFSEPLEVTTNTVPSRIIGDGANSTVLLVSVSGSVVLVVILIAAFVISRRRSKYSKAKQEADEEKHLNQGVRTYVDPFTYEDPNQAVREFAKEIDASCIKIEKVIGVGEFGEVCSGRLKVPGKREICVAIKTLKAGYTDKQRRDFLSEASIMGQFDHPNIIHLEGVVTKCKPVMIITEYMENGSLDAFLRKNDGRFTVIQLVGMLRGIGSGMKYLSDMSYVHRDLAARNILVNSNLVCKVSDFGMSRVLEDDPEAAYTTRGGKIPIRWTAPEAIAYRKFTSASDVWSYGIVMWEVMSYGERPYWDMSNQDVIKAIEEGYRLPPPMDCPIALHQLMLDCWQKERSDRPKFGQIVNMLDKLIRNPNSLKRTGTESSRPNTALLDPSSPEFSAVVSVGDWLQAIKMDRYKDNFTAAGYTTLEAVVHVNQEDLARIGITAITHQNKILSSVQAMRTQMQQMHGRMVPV
Chain of Interferon-induced, double-stranded RNA-activated protein kinase (Homo sapiens) (P19525 whole entry): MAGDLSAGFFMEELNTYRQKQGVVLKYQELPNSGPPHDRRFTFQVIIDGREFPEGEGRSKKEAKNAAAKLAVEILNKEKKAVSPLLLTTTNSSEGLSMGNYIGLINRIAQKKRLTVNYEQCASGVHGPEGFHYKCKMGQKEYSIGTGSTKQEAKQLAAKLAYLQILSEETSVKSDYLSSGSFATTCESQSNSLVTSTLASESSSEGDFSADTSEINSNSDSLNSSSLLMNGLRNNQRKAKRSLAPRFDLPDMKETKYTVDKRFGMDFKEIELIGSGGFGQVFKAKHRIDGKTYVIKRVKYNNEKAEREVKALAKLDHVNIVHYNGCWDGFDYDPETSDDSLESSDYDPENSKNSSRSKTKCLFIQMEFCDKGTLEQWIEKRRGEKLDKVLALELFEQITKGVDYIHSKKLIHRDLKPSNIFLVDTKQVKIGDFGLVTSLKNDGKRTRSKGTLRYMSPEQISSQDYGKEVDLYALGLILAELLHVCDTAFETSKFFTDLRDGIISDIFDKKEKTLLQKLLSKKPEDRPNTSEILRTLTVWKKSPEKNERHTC

CN1C[C@H](Nc2nc3cc[nH]c3c(=O)n2C)C[C@H](c2ccc3c(c2)OCCO3)C1
inactive: all assays above

— ChEMBL document CHEMBL4350961, “Discovery of Pyrrolo[3,2- d]pyrimidin-4-one Derivatives as a New Class of Potent and Cell-Active Inhibitors of P300/CBP-Associated Factor Bromodomain” (J Med Chem, 2019)
